In ChEMBL document CHEMBL2062433, “Synthesis and antiviral activity of substituted bisaryl amide compounds as novel influenza virus inhibitors” (Eur J Med Chem, 2012):
pIC50: −log10 of the molar value.

Experiments:
Influenza A virus [1] = assay: Antiviral activity against Influenza A virus (A/Guangdong-Luohu/219/2006(H1N1)) infected in MDCK cells assessed as inhibition of virus-induced cytopathic effect; assay type: functional, organism-based
Method in brief: (§1)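 Confluent MDCK monolayers infected with 100 TCID50 of virus; 2 h adsorption at 37 °C, PBS wash, then maintenance medium at 37 °C with or without serial compound concentrations. CPE scored once virus control wells reached grade 4. IC50 calculated by Reed and Muench; values are averages of three independent assays.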

Influenza A virus [2] = assay: Antiviral activity against Influenza A virus (A/Tianjin-Jinnan/15/2009(H1N1)) infected in MDCK cells assessed as inhibition of virus-induced cytopathic effect; assay type: functional, organism-based; method in brief: as §1
[3] = Selectivity index, ratio of TC50 for MDCK cells to IC50 for Influenza A virus (A/Guangdong-Luohu/219/2006(H1N1)); assay type: toxicity, cell-based; details: dog, read-out: Selectivity Index
Method in brief: (§2)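 SI is TC50 divided by IC50. TC50 comes from uninfected MDCK cells after 48 h of compound exposure, scored by CPE. IC50 comes from MDCK cells infected with 100 TCID50 and scored for CPE when virus controls reached grade 4. Both values calculated by Reed and Muench.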

Influenza B virus = assay: Antiviral activity against Influenza B virus (strain B/Jifang/13/97) infected in MDCK cells assessed as inhibition of virus-induced cytopathic effect; assay type: functional, organism-based
[4] = Cytotoxicity against MDCK cells incubated for 48 hrs by CPE method; assay type: cell-based, Canis lupus familiaris; details: dog, read-out: TC50
Method in brief: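 MDCK cells seeded at 2.5 × 10^4 per well and grown 24 h, then exposed to various compound concentrations for 48 h at 37 °C in 5% CO2. Toxicity scored by CPE observation. TC50 calculated by Reed and Muench; values are averages of three independent assays.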

[5] = Selectivity index, ratio of TC50 for MDCK cells to IC50 for Influenza A virus (A/Tianjin-Jinnan/15/2009(H1N1)); assay type: toxicity, cell-based; details: dog, read-out: Selectivity Index; method in brief: as §2
[6] = Selectivity index, ratio of TC50 for MDCK cells to IC50 for Influenza B virus (strain B/Jifang/13/97); assay type: toxicity, cell-based; details: dog, read-out: Selectivity Index

Row | Compound | pIC50 (Influenza A virus [1]) | pIC50 (Influenza A virus [2]) | selectivity ratio [3] | pIC50 (Influenza B virus) | CC50 at 48 h [4] [µM] | selectivity ratio [5] | selectivity ratio [6]
1 | CCC(=O)Nc1cc(C(=O)Nc2ccc(C)cc2)ccc1OC | 4.63 | < 4.63 | 6.8 | < 4.63 | 162 | – | –
2 | CCC(=O)Nc1cc(NC(=O)c2ccccc2)ccc1OC | 4.13 | – | 5.2 | – | 387 | – | –
3 | CCC(=O)Nc1cc(C(=O)Nc2cccc(SC)c2)ccc1OC | < 4.20 | – | – | – | 324 | – | –
4 | CCC(=O)Nc1cc(C(=O)Nc2nccs2)ccc1OC | 4.46 | 4.03 | > 18.7 | 3.90 | > 655 | 6.9 | > 5.2
5 | CCC(=O)Nc1cc(C(=O)Nc2cccc(Cl)c2)ccc1OC | < 4.17 | – | – | – | 602 | – | –
6 | CCC(=O)Nc1cc(C(=O)NC2CCCCC2)ccc1OC | 4.14 | – | 6.9 | – | 510 | – | –
7 | COc1ccc(C(=O)Nc2ccccc2)cc1 | < 3.53 | – | – | – | > 880 | – | –
8 | CCC(=O)Nc1cc(S(=O)(=O)Nc2ccccc2)ccc1OC | 4.32 | < 4.18 | > 12.4 | < 4.18 | > 599 | – | –
9 | CCC(=O)Nc1cc(C(=O)NC2CCC2)ccc1OC | 4.23 | < 3.62 | > 12.3 | < 3.62 | > 724 | – | –
10 | CCC(=O)Nc1cc(C(=O)Oc2ccccc2)ccc1OC | 3.65 | – | 2.1 | – | 464 | – | –
11 | COc1ccc(C(=O)Nc2ccccc2)cc1NC(=O)c1ccccc1 | 4.90 | 5.04 | 15.4 | 4.67 | 192 | 20.9 | 9
12 | CCOC(=O)C1=C[C@@H](OC(CC)CC)[C@H](NC(C)=O)[C@@H](N)C1 [OSELTAMIVIR] | 5.70 | < 2.61 | 1540 | – | 3070 | – | –
13 | CC(F)C(=O)Nc1cccc(C(=O)Nc2ccccc2)c1 (centres undefined) | 3.84 | – | 4 | – | 578 | – | –
14 | NC(=O)c1ncn([C@@H]2O[C@H](CO)[C@@H](O)[C@H]2O)n1 [RIBAVIRIN] | 5.06 | 4.45 | 542 | 4.34 | 4770 | 135 | 104
15 | CCC(=O)Nc1cc(C(=O)Nc2ccc([N+](=O)[O-])cc2)ccc1OC | 4.58 | < 4.67 | 11.7 | 4.19 | 307 | – | 4.7
16 | CCC(=O)Nc1cc(C(=O)Nc2ccc(Br)cc2)ccc1OC | < 4.75 | – | – | – | 90.4 | – | –
17 | CCC(=O)Nc1cc(C(=O)N(C)c2ccccc2)ccc1OC | 4.00 | – | 4.4 | – | 444 | – | –
18 | COc1ccc(NC(=O)C(C)F)cc1C(=O)Nc1ccccc1 (centres undefined) | < 4.15 | – | – | – | 272 | – | –
19 | COc1ccc(C(=O)Nc2ccccc2)cc1NC(=O)C1CCCC1 | 4.42 | < 4.18 | 12.1 | < 4.18 | 459 | – | –
20 | COc1ccc(C(=O)Nc2ccccc2)cc1NC(C)=O | 3.95 | – | > 6.2 | – | > 704 | – | –
21 | CCC(=O)Nc1cc(C(=O)Nc2ccccc2)ccc1OC | 4.37 | < 3.65 | > 15.6 | < 3.65 | > 670 | – | –
22 | COc1cc(NC(=O)C(C)F)cc(C(=O)Nc2ccccc2)c1 (centres undefined) | 3.68 | – | 2.3 | – | 491 | – | –
23 | CCC(=O)Oc1cc(C(=O)Nc2ccccc2)ccc1OC | 3.76 | – | 3 | – | 518 | – | –
24 | COc1c(NC(=O)C(C)F)cccc1C(=O)Nc1ccccc1 (centres undefined) | < 3.68 | – | – | – | > 632 | – | –
25 | COc1ccc(C(=O)Nc2ccccc2)cc1NC(=O)C(C)Cl (centres undefined) | 4.76 | < 4.65 | 11.6 | < 4.65 | 200 | – | –
26 | CCC(=O)Nc1cc(C(=O)Nc2ccccn2)ccc1OC | 3.65 | – | > 3 | – | > 669 | – | –
27 | CCC(=O)Nc1cc(C(=O)Nc2ccccc2)ccc1Cl | 3.82 | – | 3.5 | – | 530 | – | –
28 | COc1ccc(C(=O)N(C)c2ccccc2)cc1NC(=O)C(C)C | 3.93 | – | 4.2 | – | 492 | – | –
29 | COc1ccc(C(=O)Nc2ccccc2)cc1NC(=O)C(C)F (centres undefined) | 3.68 | – | > 3 | – | > 632 | – | –
